# Source: PubChem (several laboratories)
# Sampled rows, rich in hits. Any-hit rate of the full collection: about 1.2%.
# DTT redox prof = compounds producing H2O2 with reducing agent – biochemical, NIH compound library profiling, artefact control for MLSCN library redox annotation, primary screen. DTT-dependent redox cycling H2O2, phenol red/HRP absorbance; 100% = 100 µM peroxide control, 0% = buffer. activation, % at 10 µM. actives 0.03% (n = 200,000);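 active means activation of at least 50% relative to the plate's high and low controls in the primary single-dose screen; inactive means activation below 50%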;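 further: compound incubated with DTT at 0.8 mM final as the reducing agent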
# PMI act hi M6P = human PMI activators, high substrate, primary screen, biochemical, fluorescence intensity, near-saturating mannose 6-phosphate. coupled PMI enzyme assay, resazurin fluorescence, 20 min; stronger effect = higher value; 1 = untreated enzyme, 0 = substrate-free blank. activation factor at 20 µM. actives 0.34% (n = 190,000);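 active means activation factor of 2 or more at 20 µM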
#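 Test system: human phosphomannose isomerase with PGI, G6PDH, diaphorase coupling enzymes; Amount: PMI at 15 ng/mL final; Reagent: Mannose-6-phosphate 1.0 mM (near-saturating) plus 0.22 mM NADP+; Timing: 20 min, room temperature; Technique: resorufin fluorescence at Ex 544/Em 590 nm; Dosing: 20 µM single dose.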
# NCF1 inh = p47phox/p22phox peptide binding inhibitors, primary screen, biochemical, uHTS, NADPH oxidase regulatory subunit. Neutrophil cytosol factor 1 (Homo sapiens), P14598. fluorescence polarization, 2 h. inhibition, % at 24.7 µM. actives 0.53% (n = 220,000);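 active means inhibition above about 30%, limit read from the data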;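 further: 0% = p47phox with labelled peptide and 100% = labelled peptide alone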
# Target sequence (P14598 whole entry, looked up): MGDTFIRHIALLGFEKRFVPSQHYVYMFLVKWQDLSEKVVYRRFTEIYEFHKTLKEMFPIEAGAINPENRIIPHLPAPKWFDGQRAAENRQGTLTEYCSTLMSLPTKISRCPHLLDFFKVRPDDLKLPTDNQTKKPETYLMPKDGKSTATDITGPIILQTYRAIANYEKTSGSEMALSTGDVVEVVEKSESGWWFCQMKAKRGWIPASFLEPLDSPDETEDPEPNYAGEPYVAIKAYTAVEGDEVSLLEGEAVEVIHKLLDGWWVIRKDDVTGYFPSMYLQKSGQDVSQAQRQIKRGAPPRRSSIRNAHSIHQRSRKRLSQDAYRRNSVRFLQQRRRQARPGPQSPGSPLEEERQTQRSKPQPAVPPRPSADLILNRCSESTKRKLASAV
# PMI activator = activators of human PMI, primary screen, biochemical, fluorescence intensity, near-Km mannose 6-phosphate; purified human PMI, coupled resazurin fluorescence, 20 min; stronger effect = higher value; 1 = vehicle control, 0 substrate-free wells; activation factor at 20 µM; actives 0.005% (n = 190,000); AID 1214, 2008;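 active means activation factor of 2 or more at 20 µM, relative to plate controls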
# HMGR II inh = inhibitors of E. faecalis class II HMGR, primary screen, biochemical, Enterococcus faecalis; HMG-CoA reductase (Enterococcus faecalis, mvaE); purified E. faecalis HMGR, NADPH absorbance 340 nm kinetic; inhibition, % at 10 µM; actives 0.41% (n = 190,000);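 active means inhibition above a set limit, the median over all tested compounds plus 3 SD, cut at about 9.5% in these data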;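 further: enzyme runs in reverse so mevalonate oxidation gives rising NADPH absorbance; 0% = complete reaction with DMSO and 100% = background rate lacking mevalonate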
# Diaph act CS = compounds boosting diaphorase resazurin reduction – biochemical, uHTS, resorufin fluorescence, counter-screen for diaphorase-coupled primary assays, primary screen; actives 0.005% (n = 190,000); activation factor at 20 µM; Diaphorase/resazurin coupled assay, 16 min; stronger effect = higher value; 1 = vehicle wells, 0 = NADH-free wells;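 active means diaphorase activity raised at least twofold by the compound at 20 µM; inactive means activation factor below 2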
#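 Assay system: bacterial diaphorase enzyme (C. kluyveri) / Input: enzyme 0.07 U/mL final / Medium: 50 mM HEPES pH 7.4 with 4.542 mM MgCl2, 0.005% Tween 20 / Doses: single compound dose of 20 µM, 1% DMSO final / Incubation: 16 min enzyme reaction, ambient temperature / Signal: fluorescence, excitation 544 nm and emission 590 nm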
# * = called active by the depositor; nt = not tested or not shown; + = active, no number.
SMILES,DTT redox prof,PMI act hi M6P,NCF1 inh,PMI activator,HMGR II inh,Diaph act CS
CSc1nc2ccsc2c(=O)n1-c1ccccn1,-1.9,1.1,-2.1,1,-4.4,1
O=C(Nc1ccc(Cl)cc1)[C@@H]1[C@@H]2C(=O)N(c3ccc4ccccc4c3)C(=O)[C@@H]2[C@H]2C=CC=NN21,0.7,2*,-64.0,1.5,-6.9,0.6
O=C(Nc1cc([N+](=O)[O-])ccc1F)c1cccs1,-0.1,1.1,75.2*,1,2.0,0.9
O=C(CS(=O)(=O)c1ccccc1)NCc1ccco1,-0.1,0.9,-4.0,1,0.3,0.9
O=C(O)CC12CC3CC(C1)CC(n1cncn1)(C3)C2,-0.3,1.1,-5.2,1.1,-1.8,1
CC1=NN(C(=O)c2cc(C)nn2C)C(O)(C(F)(F)F)C1 (stereo not given),-0.2,1.2,-3.6,1.2,1.6,1
COP(=O)(OC)c1nc(-c2ccccc2)oc1NCc1ccccc1,-0.1,1,-0.5,0.9,-10.3,0.9
Cc1cc(C)c2c(N)c(C(=O)N3CCN(c4ncccn4)CC3)sc2n1,3.2,2*,-9.6,1.5,2.2,0.8
O=C(Nc1cccc(NC(=O)C2CCCO2)c1)c1ccco1 (stereo not given),0.2,0.9,3.0,0.9,-0.1,1
CCOCC(=O)OCC(=O)Nc1cc(OC)c([N+](=O)[O-])cc1C,-0.2,0.9,-33.8,1,21.0*,1
O=C(CN1CCC(NC(=O)c2ccc(F)cc2)CC1)NCc1ccccc1F,-2.6,1,49.8*,1,7.5,1
COc1cc(/C=C(/Sc2nnc(-c3ccc(F)cc3)o2)C(=O)O)ccc1OC(F)F,0.5,1,-12.0,1.1,10.5*,1
Cc1ccc(-c2nc(NCC3CCCO3)sc2C)cc1 (stereo not given),0.5,1,-12.9,1.1,12.1*,0.9
Cc1cc(=S)[nH]c2ccccc12,-0.7,2.1*,-4.9,1.2,-5.1,1
CN1N=C(C(C)(C)C)CSC1=Nc1ccccc1,nt,nt,-2.6,nt,nt,nt
CC(C(=O)Nc1ccc(S(=O)(=O)N2CCOCC2)cc1)N1CCN(c2ccccn2)CC1 (stereo not given),-0.1,1,-6.4,1.1,13.3*,0.9
O=C(CN1CCN(CC(=O)Nc2ccccc2Cl)CC1)Nc1ccc2c(c1)OCCO2,-1.1,2*,-12.6,1.4,-1.5,0.8
CCCCOc1ccc(/C=C/C(=O)OCC(=O)N2CC(=O)Nc3ccccc32)cc1OCC,0.4,0.8,0.0,0.7,0.9,0.7
CCOC(=O)/C(C#N)=C\N(C)C,-7.2,1.1,39.5*,1,-12.6,0.9
CN(C)CCn1c(N)nc2ccccc21,nt,nt,2.4,nt,nt,nt
COc1ccc(-c2cc3ccccc3n2CC(O)CN2CCCCC2)cc1 (stereo not given),nt,nt,-4.0,nt,nt,nt
N/C(=N\OC(=O)CN1C(=O)c2ccccc2C1=O)c1ccc(Cl)cc1,-1.0,1,-8.5,1,0.5,0.9
CCOc1cc(N2CCOCC2)c(OCC)cc1NC1=NCCCCC1,-0.4,0.5,60.0*,0.8,1.2,0.7
O=c1/c(=C\c2cc([N+](=O)[O-])cc([N+](=O)[O-])c2O)sc2nc3ccccc3n12,-0.8,2.4*,-76.2,1.7,9.4,0.5
O=C(CCCOc1ccc(Cl)cc1Cl)N/N=C/c1ccccc1,-0.2,0.8,50.6*,0.7,1.8,0.8
SMILES,DTT redox prof,PMI act hi M6P,NCF1 inh,PMI activator,HMGR II inh,Diaph act CS
C=CCn1c(C)c(C(C)=O)cc(NC(=O)c2ccccc2)c1=O,-2.1,1.1,-5.9,1.1,-3.5,1
CCC(C)(C)NC(=O)C(c1ccc(O)cc1)N(CCOC)C(=O)CCC(=O)Nc1nccs1 (stereo not given),nt,nt,-3.2,nt,nt,nt
COc1ccc(N=C(NN)c2ccc3ccccc3n2)cc1,0.0,2.3*,-5.4,1.8,-4.8,0.9
COc1cccc(N=Nc2c(N)[nH]n3c(=O)c4c(nc23)CCCC4)c1,1.3,0.6,-5.8,0.9,1.1,0.8
Cc1ccc(NC(=O)COC(=O)C2(c3ccc(Cl)cc3)CCCC2)cc1,-0.3,0.9,-6.5,0.9,-5.5,0.8
c1ccc(OCCSc2nc3ccccc3[nH]2)cc1,0.5,1,-19.7,1,13.0*,0.9
CC(C(=O)c1ccccc1)n1c(N2CCOCC2)nc2c1c(=O)n(C)c(=O)n2C (stereo not given),-1.4,1.2,54.8*,1,-0.2,1
O=C(Cn1cccc1C(=O)c1ccccc1)NCCC1=CCCCC1,-0.3,1.1,-5.9,1.1,-0.5,1.1
CCN=C(N/N=C/c1ccc([N+](=O)[O-])cc1)SC,-3.2,2.1*,-5.2,1.2,-7.3,0.9
Cc1ccc(C(=O)NS(=O)(=O)c2ccc(N=NN(C)C)cc2)cc1,-0.7,2*,-6.3,1.6,-2.6,1.1
O=C(Nc1ccc(-c2cn3c(n2)SCC3)cc1)c1ccc2c(c1)OCO2,-0.8,0.9,-19.2,1,13.1*,0.8
CCN(CC)CCN(Cc1cc2ccc(C)cc2[nH]c1=O)C(=O)Nc1ccc(Cl)cc1,-0.1,1.1,-20.2,1,-2.5,1.2
CCCCCCCCCCCCCCCC[n+]1ccc(C(N)=O)cc1,-0.1,1.2,101.0*,0.7,2.0,1.6
C=CCC1C=C(C)CC(CC=C)N1 (stereo not given),0.5,1.1,8.4,1.1,13.3*,1.1
Cc1cccc(CN(C(=S)Nc2c(C)cccc2C)c2cccnc2)c1,-0.7,0.9,-5.6,0.9,-3.4,1
Nc1ccc(S(=O)(=O)NNC(=O)C(=O)NNc2ccccc2)cc1,0.6,2.3*,-1.4,1.6,-2.8,1
COc1ccc(C2C(C(=O)N3CCCCC3)CC(=O)N2c2ccc(OC)cc2)cc1 (stereo not given),2.4,1,0.7,1,-2.8,0.9
O=C(Nc1ccc2oc(=O)ccc2c1)c1cc2ccccc2o1,6.4,0.9,32.2*,0.9,-3.5,0.9
O=C1c2ccccc2C(=O)C1c1ccc2ccccc2n1,-2.2,1,-7.2,0.9,14.8*,0.9
Cc1ccc(-n2c(CNc3ccc(F)cc3)nnc2SCC(=O)N2CCCC2)cc1,1.6,1,2.7,0.9,-10.4,0.9
CCS(=O)(=O)c1ccc(O)c(NC(=O)CC2(CC(=O)O)CCCC2)c1,nt,nt,-1.4,nt,nt,nt
C=CCOC(=O)C1=C[C@@H](c2ccc3c(c2)OCO3)C[C@@H](OCc2ccc(CO)cc2)O1,0.2,0.8,nt,0.9,2.5,0.6
